Test results from ChEMBL document CHEMBL1153722, “Design, synthesis, and characterization of peptide-based rab geranylgeranyl transferase inhibitors” (J Med Chem, 2009).
Activity calls are given as the source filed them. The calls are words filed in the database; no cut-off is given here.

Columns and labels:
[1] = Inhibition of rat recombinant Rab geranylgeranyltransferase iin presence of canine Rab7 and rat REP1 by NBD-FPP based continuous fluorimetric assay
How it was run: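 Continuous fluorometric assay in 96/384-well format: 3 μM Rab7, 3 μM REP1, 9 μM NBD-FPP and 400 nM RabGGTase, with or without inhibitor. IC50 was calculated from three independent measurements.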

[2] = Displacement of Mant-FPP from rat recombinant Rab geranylgeranyltransferase by co-titration based fluorescence assay
How it was run: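 RabGGTase was titrated into 300 nM Mant-FPP at several fixed inhibitor concentrations. Apparent Kd of Mant-FPP was obtained at each inhibitor level by quadratic fitting. Linear versus hyperbolic dependence of apparent Kd on inhibitor concentration was taken as competitive versus partially competitive binding.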

Rattus norvegicus [3] = organism: Rattus norvegicus; assay: Displacement of NBD-FPP from rat recombinant Rab geranylgeranyltransferase by fluorescence titration
How it was run: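 Displacement titration: 400 nM NBD-FPP was pre-equilibrated with 550 nM RabGGTase. Inhibitor was added stepwise in 1 or 5 μM increments while NBD fluorescence was monitored. The end point was controlled by a final addition of GGPP to 4 μM.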

[4] = Inhibition of rat recombinant Rab geranylgeranyltransferase by SDS-PAGE end point assay
How it was run: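 End-point transfer of fluorescent prenyl analogues (NBD-GPP or NBD-FPP) to protein substrates was run for 10 min at varied inhibitor concentrations. Substrates were GST-KiRas for FTase, GST-RhoA for GGTase-I and Rab7 for RabGGTase. Reactions were quenched with SDS sample buffer and run on SDS-PAGE. Fluorescent bands were quantified by densitometry.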

[5] = test system: COS-7 (Chlorocebus aethiops); assay: Cytotoxicity in monkey COS-7 cells at 100 uM; details: COS-7, 100 µM
[6] = biological target: protein farnesyltransferase (Rattus norvegicus); assay: Inhibition of rat recombinant FTase by SDS-PAGE end point assay
[7] = biological target: geranylgeranyltransferase type-I (Rattus norvegicus); assay: Inhibition of rat recombinant GGTase-1 by SDS-PAGE end point assay
[8] = test system: COS-7 (Chlorocebus aethiops); assay: Inhibition of recombinant Rab geranylgeranyltransferase expressed in COS-7 cells assessed as inhibition of geranylgeranylation of EYFP-Rab7 protein by Western blot; parameters: concentration or dose not given beside the values; details: dose or concentration not given here
[9] = test system: COS-7 (Chlorocebus aethiops); assay: Inhibition of recombinant Rab geranylgeranyltransferase expressed in COS-7 cells assessed as inhibition of geranylgeranylation of EYFP-Rab7 protein at 10 to 100 uM by Western blot relative to compactin
Rattus norvegicus [10] = organism: Rattus norvegicus; assay: Inhibition of rat recombinant Rab geranylgeranyltransferase at 100 uM in presence of canine Rab7 and rat REP1 NBD-FPP based continuous fluorimetric assay
How it was run: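 Continuous fluorometric assay in 96/384-well format: 3 μM Rab7, 3 μM REP1, 9 μM NBD-FPP and 400 nM RabGGTase, with or without inhibitor. […] IC50 was calculated from three independent measurements.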

IC50 [1] | Ki [2] | Activity (Rattus norvegicus [3]) | IC50 [4] | IC50 [6] | IC50 [7] | inhibition (Rattus norvegicus [10]) | Structure (SMILES) | Activity [5] | inhibition [8] | Activity [9]
6.3 µM | 2.8 µM | Active | 4.3 µM | > 100 µM | > 100 µM | – | CCCCCCCCCCC(=O)N[C@@H](Cc1ccc(O)cc1)C(=O)N[C@@H](Cc1c[nH]cn1)C(=O)N[C@@H](Cc1ccc(O)cc1)C(=O)N(C)CCc1ccccn1 | Non-toxic | 70% | Dose-dependent effect
25 µM | – | – | 31 µM | 3.4 µM | 5.6 µM | – | O=C(CNC(=O)c1coc(-c2ccccc2)n1)N[C@@H](Cc1ccccc1)C(=O)N[C@@H](Cc1cn(C(c2ccccc2)(c2ccccc2)c2ccccc2)cn1)C(=O)O | – | – | –
22.7 µM | 4.5 µM | Active | – | – | – | – | CN(C(=O)[C@@H](Cc1c[nH]cn1)NC(=O)OCc1ccccc1)[C@@H](Cc1ccccc1)C(=O)N[C@@H](Cc1ccc(O)cc1)C(=O)O | – | – | –
– | 5.4 µM | – | 2.8 µM | – | – | – | CCCCCCCCCCC(=O)N[C@@H](Cc1c[nH]cn1)C(=O)N[C@@H](Cc1ccccc1)C(=O)N[C@@H](Cc1ccc(O)cc1)C(=O)N(C)CCc1ccccn1 | – | 70% | Dose-dependent effect
– | 14.5 µM | Active | – | – | – | – | CN(C(=O)[C@H](Cc1cnc[nH]1)NC(=O)OCc1ccccc1)[C@@H](Cc1ccccc1)C(=O)N[C@@H](Cc1ccc(O)cc1)C(=O)NO | – | 70% | Dose-dependent effect
8.1 µM | 5.3 µM | Active | 14 µM | 13 µM | 6.9 µM | – | O=C(CNC(=O)[C@H](Cc1c[nH]cn1)NC(=O)c1coc(-c2ccccc2)n1)N[C@@H](Cc1cn(C(c2ccccc2)(c2ccccc2)c2ccccc2)cn1)C(=O)O | Non-toxic | 70% | Dose-dependent effect
2.8 µM | – | – | 8.8 µM | 98 µM | 97 µM | – | CCCCCCCC(=O)N[C@@H](Cc1c[nH]cn1)C(=O)N[C@@H](Cc1ccccc1)C(=O)N[C@@H](Cc1ccc(O)cc1)CN(C)CCc1ccccn1 | – | – | –
– | 1.1 µM | Dose-dependent effect | 10 µM | – | – | – | CCCCCCCCCCC(=O)N[C@@H](Cc1cnc[nH]1)C(=O)N[C@@H](Cc1c[nH]cn1)C(=O)N[C@@H](Cc1ccc(O)cc1)C(=O)N(C)CCc1ccccn1 | – | 70% | Dose-dependent effect
38 µM | – | – | 41 µM | 14 µM | 2.6 µM | 86% | O=C(CNC(=O)[C@H](Cc1cn(C(c2ccccc2)(c2ccccc2)c2ccccc2)cn1)NC(=O)c1coc(-c2ccccc2)n1)N[C@@H](Cc1c[nH]cn1)C(=O)O | – | – | –
